# What was measured:
# S1P3 [1] = target: T1, S1P3 (Homo sapiens, UniProt Q99500); assay: Ligand-induced ERK phosphorylation; type: cell-based; details: for ERK phosphorylation response: WT S1P3 Jump-In CHO cells
# Summary of the method: (§1)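 Jump-In TI CHO-K cells carrying N-terminal triple-HA-tagged WT or point-mutant S1P3, stably retargeted and selected 4 weeks with blasticidin 10 μg/mL. Serum-starved 4 h, then exposed 5 min to increasing agonist. For antagonism, 1 uM antagonist was added 15 min beforehand or premixed with agonist. Phospho-p44/42 MAPK (Thr202/Tyr204) measured by sandwich ELISA; EC50 fitted from dose-response curves.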
# [2] = system: full panel of S1P receptors; assay: Profiling against the full panel of S1P receptors; type: cell-based; details: Supporting Table S3
# [3] = Stability in biological systems; type: in vitro ADME
# Solubility = type: physicochemical
# [4] = target: WT, W256L, and F263L mutant S1P3 (Homo sapiens, UniProt Q99500); assay: [33P]S1P radioligand binding and competition, Jump-In CHO cells; details: 0.1 nM [33P]S1P, W256L and F263L Jump-In cell lines (all cell lines)
# Chain of WT, W256L, and F263L mutant S1P3 (Q99500 whole entry W256L/F263L): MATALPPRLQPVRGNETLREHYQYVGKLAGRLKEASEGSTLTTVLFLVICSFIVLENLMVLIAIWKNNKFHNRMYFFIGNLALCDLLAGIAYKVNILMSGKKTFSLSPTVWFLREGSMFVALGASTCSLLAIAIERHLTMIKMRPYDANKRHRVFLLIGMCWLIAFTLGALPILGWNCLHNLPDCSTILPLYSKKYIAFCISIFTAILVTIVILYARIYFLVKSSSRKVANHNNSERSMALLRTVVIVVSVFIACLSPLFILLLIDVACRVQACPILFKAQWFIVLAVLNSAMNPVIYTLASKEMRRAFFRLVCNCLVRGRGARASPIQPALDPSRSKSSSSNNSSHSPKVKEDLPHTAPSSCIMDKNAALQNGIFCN
# Summary of the method: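 Jump-In TI CHO-K cells (5 × 105) stably expressing WT, W256L or F263L S1P3, serum-starved 4 h. Incubated 30 min at 4 °C with 0.1 nM [33P]S1P plus increasing competitor in 20 mM Tris-HCl pH 7.5, NaCl, NaF, EDTA, Na3VO4, 0.5% fatty-acid-free BSA and protease inhibitors. Washed three times cold, lysed in 0.5% SDS, scintillation-counted. Normalized to each line's uncompeted binding (100%).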
# M98A mutant S1P3 = M98A mutant S1P3 (Homo sapiens, UniProt Q99500, M98A); assay: ERK phosphorylation, M98A mutant S1P3 Jump-In CHO cells; type: cell-based
# Chain of M98A mutant S1P3 (Q99500 whole entry M98A): as the sequence (Q99500 whole entry W256L/F263L) above, with M98A, L256W, L263F counted along it
# Summary of the method: as §1
# F263L S1P3 [5] = target: T2, F263L S1P3 (Homo sapiens, UniProt Q99500, F263L); assay: ERK phosphorylation, F263L mutant S1P3; type: cell-based; details: ERK phosphorylation assay, vs WT
# T2 sequence (Q99500 whole entry F263L): as the sequence (Q99500 whole entry W256L/F263L) above, with L256W counted along it
# Summary of the method: as §1
# W256L S1P3 = W256L S1P3 (Homo sapiens, UniProt Q99500, W256L); assay: ERK phosphorylation, W256L mutant S1P3; type: cell-based; details: ERK phosphorylation assay, vs WT
# Chain of W256L S1P3 (Q99500 whole entry W256L): as the sequence (Q99500 whole entry W256L/F263L) above, with L263F counted along it
# Summary of the method: as §1
# R114A mutant S1P3 = R114A mutant S1P3 (Homo sapiens, UniProt Q99500, R114A); assay: ERK phosphorylation, R114A mutant S1P3 Jump-In CHO cells; type: cell-based; details: R114A mutant vs WT
# Chain of R114A mutant S1P3 (Q99500 whole entry R114A): as the sequence (Q99500 whole entry W256L/F263L) above, with R114A, L256W, L263F counted along it
# Summary of the method: as §1
# S1P3 [6] = target: T1, S1P3; assay: Receptor assays coupled to Gi and Gq; type: cell-based; details: ERK phosphorylation, calcium flux, β-arrestin, NFAT-β-lactamase assays
# S1P2 = details: read-out: S1P2 EC50; in vitro; cited from earlier work
# F263L S1P3 [7] = target: T2, F263L S1P3; assay: MAPmates multiplex assay pERK1/2; type: cell-based
# S1P4 = details: read-out: S1P4 EC50; in vitro; cited from earlier work
# [8] = system: panel of 55 GPCRs, ion channels, and transporters; assay: Ricerca profiling panel
# S1P5 = details: read-out: S1P5 EC50; in vitro; cited from earlier work
# S1P1 = details: read-out: S1P1 EC50; in vitro; cited from earlier work
# S1P3 [9] = target: T1, S1P3; assay: S1P3-NFAT β-lactamase reporter; type: cell-based; details: S1P3-CHO cells, calcium flux dependent β-lactamase assay
# Summary of the method: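 CHO cells stably expressing human S1P3 and an NFAT-β-lactamase reporter, plated at 1 × 10^6/mL in phenol red-free DMEM with 0.5% charcoal/dextran FBS and held overnight at 37°C, 5% CO2. S1P dilution series plus six fixed allosteric-agonist levels (EC0–EC80), single-agonist controls, 4 h at 37°C. β-Lactamase FRET substrate with probenecid added, 2 h at room temperature. Read at ex 405 / em 535 and 460 nm. Mean ± SEM.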
# [10] = ERK phosphorylation, SPM-242 at 1 uM
# T1 sequence (Q99500 whole entry): as the sequence (Q99500 whole entry W256L/F263L) above, with L256W, L263F counted along it
Compound,right-shift of the concentration response curve of S1P (S1P3 [1]; [10]),shift of the concentration response curve of CYM-5541 (S1P3 [1]; [10]),selectivity among S1P receptors [2],stability of phosphate-ester bond [3],solubility (Solubility),competition for [33P]S1P binding [4],ERK phosphorylation response (M98A mutant S1P3),effect of F263L mutation on ligand-induced receptor activation (F263L S1P3 [5]),effect of W256L mutation on ligand-induced receptor activation (W256L S1P3),ERK phosphorylation response (S1P3 [1]),ERK phosphorylation response (R114A mutant S1P3),signalling bias compared to S1P (S1P3 [6]),EC50 (S1P2),agonist efficacy: maximum level of ERK phosphorylation compared with S1P (S1P3 [1]; WT S1P3 Jump-In stable CHO cells),receptor activation (pERK1/2) compared to WT S1P3 (F263L S1P3 [7]),EC50 (S1P4),activity in Ricerca profiling panel [8],EC50 (S1P5),EC50 (S1P1),response on co-application of S1P and CYM-5541 (S1P3 [9])
"NC(CO)(CCc1ccc(Sc2cccc(O)c2)cc1Cl)COP(=O)(O)O (single isomer, unassigned; (+)) [SPM-242, (+)-2-amino-4-(2-chloro-4-((3-hydroxyphenyl)thio)phenyl)-2-(hydroxymethyl)butyl dihydrogen phosphate]",152 fold,6 fold,selective for S1P3,extremely labile,low solubility,reversed [^33P]S1P binding competitively in a dose dependent manner,,,,,,,,,,,,,,
"CCCCCCCCCCCCC/C=C/[C@@H](O)[C@@H](N)COP(=O)(O)O [S1P, Sphingosine 1-phosphate, reference compound]",,,,,,competitively reversed in a dose dependent manner,agonist dose-dependent ERK phosphorylation,not S1P-induced activation,did not affect,agonist dose-dependent ERK phosphorylation,unable to respond,,,,,,,,,
"O=C(c1cc(C2CC2)on1)N(C1CCCCC1)C1CCCCC1 [CYM-5541, N,N-dicyclohexyl(5-cyclopropylisoxazol-3-yl)carboxamide]",,,,,low solubility,unable to compete,agonist dose-dependent ERK phosphorylation,shifted CYM-5541-induced receptor activation,did not affect,agonist dose-dependent ERK phosphorylation,comparable for WT and R114A,no such differences were observed,> 50 µM,full agonist,significantly diminished receptor activation,> 50 µM,no significant activities,> 25 µM,> 10 µM,additive and no synergy was observed
